Laboratory results as given in ChEMBL document CHEMBL1158528, “Synthesis of structurally simplified analogues of aplidinone A, a pro-apoptotic marine thiazinoquinone” (Bioorg Med Chem, 2010).
The source made the active and inactive calls. No cut-off for these calls is given here.

system: not listed separately; assay: Cytotoxicity against human 293T cells after 48 hrs by calcein-AM assay; type: cell-based; details: HEK-293T
How it was run: (§1)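 Adherent lines were grown in DMEM with 10% heat-inactivated FBS, 2 mM glutamine, penicillin and streptomycin, seeded at 10^4 cells/well, and exposed to increasing concentrations for 48 h. DMSO stocks were diluted in medium, with final DMSO ≤1%. Calcein-AM (1 µM final) was added for 60 min, stopped on ice, and cells were washed twice with cold HBSS. Fluorescence was read at 485/535 nm to derive IC50.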

SMILES | IC50 [µM]
CCC1=C(OC)C(=O)C2=C(C1=O)S(=O)(=O)CCN2 | 32.6
CCCCCCCCC1=C(OC)C(=O)C2=C(C1=O)S(=O)(=O)CCN2 | 8.7
CCCCCCCCCCCCCCC1=C(OC)C(=O)C2=C(C1=O)S(=O)(=O)CCN2 | 47.9

system: Jurkat; assay: Cytotoxicity against human Jurkat cells after 24 hrs by PI staining based flow cytometry; type: functional, cell-based; details: not given
How it was run: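 Jurkat cells (10^6) were exposed to increasing concentrations for 24 h, then stained with propidium iodide (10 µg/mL in PBS) for 1 min at room temperature. Membrane-compromised cells were counted immediately by flow cytometry with 488 nm excitation.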

SMILES | IC50 [µM]
CCC1=C(OC)C(=O)C2=C(C1=O)S(=O)(=O)CCN2 | > 50
CCCCCCCCCCCCCCC1=C(OC)C(=O)C2=C(NCCS2(=O)=O)C1=O | > 50
CCC1=C(OC)C(=O)C2=C(NCCS2(=O)=O)C1=O | > 50
COC1=C(C/C=C(\C)CCC=C(C)C)C(=O)C2=C(C1=O)S(=O)(=O)CCN2 [APLIDINONE A] | 44.5
CCCCCCCCC1=C(OC)C(=O)C2=C(NCCS2(=O)=O)C1=O | > 50
CCCCCCCCC1=C(OC)C(=O)C2=C(C1=O)S(=O)(=O)CCN2 | 20.7
CCCCCCCCCCCCCCC1=C(OC)C(=O)C2=C(C1=O)S(=O)(=O)CCN2 | > 50

system: Jurkat 5.1 (human); assay: Inhibition of TNF-alpha-induced NF-kappaB activation in human Jurkat 5.1 cells by luciferase assay relative to control; details: not given

SMILES | Activity
CCC1=C(OC)C(=O)C2=C(NCCS2(=O)=O)C1=O | inactive
CCCCCCCCC1=C(OC)C(=O)C2=C(C1=O)S(=O)(=O)CCN2 | Active

system: Jurkat; assay: Cell cycle arrest in human Jurkat cells assessed as apoptotic cells at 10 uM after 24 hrs by flow cytometry; type: functional; details: not given
How it was run: (§2)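 Jurkat cells in RPMI 1640 with 10% FBS, 2 mM glutamine and antibiotics, at 37 °C and 5% CO2, were treated for 24 h. Cells were fixed in 70% ethanol for 24 h at 4 °C, washed with PBS containing 4% glucose, and digested with RNase A (50 U/mL) plus PI staining for 1 h at RT. The subdiploid (sub-G0/G1) fraction was measured by flow cytometry.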

SMILES | Activity [%]
CCCCCCCCC1=C(OC)C(=O)C2=C(C1=O)S(=O)(=O)CCN2 | 26.5

system: A549; assay: Cytotoxicity against human A549 cells after 48 hrs by calcein-AM assay; type: functional, cell-based; details: A549, 48 h; how it was run: as §1

SMILES | IC50 [µM]
CCC1=C(OC)C(=O)C2=C(C1=O)S(=O)(=O)CCN2 | > 50
CCCCCCCCC1=C(OC)C(=O)C2=C(C1=O)S(=O)(=O)CCN2 | 13
CCCCCCCCCCCCCCC1=C(OC)C(=O)C2=C(C1=O)S(=O)(=O)CCN2 | 50.8

system: Jurkat; assay: Cell cycle arrest in human Jurkat cells assessed as apoptotic cells at 25 uM after 24 hrs by flow cytometry; type: functional; details: not given; how it was run: as §2

SMILES | Activity [%]
CCC1=C(OC)C(=O)C2=C(C1=O)S(=O)(=O)CCN2 | 9.6
CCCCCCCCC1=C(OC)C(=O)C2=C(C1=O)S(=O)(=O)CCN2 | 45

system: AGS; assay: Cytotoxicity against human AGS cells after 48 hrs by calcein-AM assay; type: functional, cell-based; details: not given; how it was run: as §1

SMILES | IC50 [µM]
CCC1=C(OC)C(=O)C2=C(C1=O)S(=O)(=O)CCN2 | > 50
CCCCCCCCC1=C(OC)C(=O)C2=C(C1=O)S(=O)(=O)CCN2 | 7.2
CCCCCCCCCCCCCCC1=C(OC)C(=O)C2=C(C1=O)S(=O)(=O)CCN2 | 45

system: HCT-116; assay: Cytotoxicity against human HCT116 cells after 48 hrs by calcein-AM assay; type: functional, cell-based; details: HCT-116, 48 h; how it was run: as §1

SMILES | IC50 [µM]
CCC1=C(OC)C(=O)C2=C(C1=O)S(=O)(=O)CCN2 | > 50
CCCCCCCCC1=C(OC)C(=O)C2=C(C1=O)S(=O)(=O)CCN2 | 14.1
CCCCCCCCCCCCCCC1=C(OC)C(=O)C2=C(C1=O)S(=O)(=O)CCN2 | 44.8

system: Jurkat; assay: Cell cycle arrest in human Jurkat cells assessed as increase in apoptotic cells after 24 hrs by flow cytometry; type: functional, cell-based; details: not given; how it was run: as §2

SMILES | Activity
CCC1=C(OC)C(=O)C2=C(C1=O)S(=O)(=O)CCN2 | Active
CCC1=C(OC)C(=O)C2=C(NCCS2(=O)=O)C1=O | Active
CCCCCCCCC1=C(OC)C(=O)C2=C(NCCS2(=O)=O)C1=O | Active

system: HeLa; assay: Cytotoxicity against human HeLa cells after 48 hrs by calcein-AM assay; type: functional, cell-based; details: not given; how it was run: as §1

SMILES | IC50 [µM]
CCC1=C(OC)C(=O)C2=C(C1=O)S(=O)(=O)CCN2 | > 50
CCCCCCCCC1=C(OC)C(=O)C2=C(C1=O)S(=O)(=O)CCN2 | 24.8
CCCCCCCCCCCCCCC1=C(OC)C(=O)C2=C(C1=O)S(=O)(=O)CCN2 | 47.9
